Bioassay records as filed in PubChem.
aSyn 5UTR inh = MLPCN primary screen, SNCA 5' untranslated region | alpha-synuclein 5'UTR reporter, inhibitor activity | inhibition, % (tested at 7.5 µM) | 300,000 compounds, 0.82% hits | AID 1813, 2009; in the data active = inhibition above about 60%;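 also: H4 neuroglioblastoma cells stably carrying SNCA 5'UTR luciferase fusion; 0% = DMSO wells and 100% = positive control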
Jurkat NFkB inh = inhibitors of induced NF-kB luciferase reporter, primary screen, TCR NF-kB activation inhibitor project, cell-based, luminescence, uHTS | Jurkat, PMA/ionomycin-induced NF-kB luciferase reporter | inhibition, % at 4 µM | 330,000 compounds, 0.53% hits | AID 435003, 2010; in the data active = inhibition above about 50%
697 NFkB inh = inhibitors of PMA/ionomycin-induced NF-kB reporter, 697 cells, primary screen, B-cell NF-kB inhibitor project, cell-based, luminescence, uHTS. 697 B-cell NF-kB luciferase reporter, 16 h. inhibition, % at 4 µM. 330,000 compounds, 0.33% hits. AID 435022, 2010; in the data active = inhibition above about 35%
IMP-1 inhibitor = IMP-1 metallo-beta-lactamase inhibitors, primary screen, biochemical, epi-absorbance readout, Pseudomonas aeruginosa enzyme | metallo-beta-lactamase IMP-1 (Pseudomonas aeruginosa) | purified IMP-1, nitrocefin hydrolysis, epi-absorbance fluorescence | inhibition, % at 5.6 µM | 290,000 compounds, 0.45% hits;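 active = inhibition above the mean plus 3 SD of all compounds in the same screening run, cut at about 4.5% in these data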;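 also: 0% = IMP-1 with DMSO and 100% = DMSO wells lacking enzyme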
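System – purified recombinant IMP-1 beta-lactamase · Input – IMP-1 dispensed at 0.2 nM · Timing – 15 min preincubation plus 25 min reaction at 25 °C · Signal – Epi-absorbance fluorescence, 480 nm excitation, 530 nm emission · Measure – percent IMP-1 inhibition derived from blank-referenced optical density · Controls – Enzyme-plus-DMSO low control, enzyme-free DMSO high control · Replication – singlicate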
VIM-2 inhibitor = VIM-2 metallo-beta-lactamase inhibitors, primary screen, biochemical, epi-absorbance readout, Pseudomonas aeruginosa enzyme | purified VIM-2, nitrocefin hydrolysis, epi-absorbance fluorescence | inhibition, % at 5.6 µM | 290,000 compounds, 0.89% hits;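 active = inhibition above the mean of all tested compounds plus 3 SD, cutoff set per screening run, cut at about 7.5% in these data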;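 also: red hydrolysis product quenches plate fluorescence so inhibitors raise well fluorescence; 0% = enzyme with DMSO and 100% = DMSO without enzyme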
Mdm2-MdmX inh = inhibitors of human Mdm2-MdmX association, primary screen, cell-based, luminescence, split luciferase, SaOS-2, uHTS | Protein Mdm4 (Homo sapiens) + E3 ubiquitin-protein ligase Mdm2 (Homo sapiens), … | SaOS-2 split-luciferase Mdm2/MdmX complementation | inhibition, % at 8 µM | 330,000 compounds, 3% hits | AID 485346, 2010;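 active = inhibition of at least 50% at 8 µM in the primary screen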
Jurkat NFkB conf = PMA/ionomycin-induced NF-kB reporter inhibitors, Jurkat retest, confirmation, T-cell NF-kB inhibitor project, cell-based, luminescence, single concentration | shares compounds with Jurkat NFkB inh | Jurkat NF-kB luciferase, 16 h | inhibition, % at 4 µM | 2,700 compounds, 27% hits | AID 435020, 2010;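 active = inhibition reaching about 45% at 4 µM in either replicate, limit read from the data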;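 also: plate controls were PMA/ionomycin stimulated DMSO wells for no effect and unstimulated DMSO wells for full effect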
697 NFkB conf = PMA/ionomycin-induced NF-kB reporter inhibitors, 697 retest, confirmation, B-cell NF-kB inhibitor project, cell-based, luminescence, single concentration; shares compounds with 697 NFkB inh; 697 B-cell NF-kB luciferase, 16 h; inhibition, % at 4 µM; 2,000 compounds, 35% hits; AID 449746, 2010; in the data active = inhibition mostly above about 28%, no sharp cut-off; inactive = mostly below about 22%
Mdm2-MdmX conf = Mdm2-MdmX complex disruptors, retested hits, confirmation, luminescence, single concentration | Mdm2-MdmX binding, luminescent assay | shares compounds with Mdm2-MdmX inh | 10,000 compounds, 55% hits | inhibition, % at 8 µM; in the data active = inhibition above about 40%
FLuc counter = full-length luciferase signal inhibition, confirmation, counter-screen for Mdm2/MdmX interaction inhibitor project, cell-based, single concentration, SaOS-2 | shares compounds with Mdm2-MdmX inh | SaOS-2 full-length luciferase counterscreen, luminescence | inhibition, % at 8 µM | 6,200 compounds, 77% hits | AID 504607, 2011;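 active = mean inhibition at 8 µM reaching about 37%, which flags the compound as non-specific, limit read from the data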;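 also: p53-null SaOS-2 cells with luciferase driven by a doxycycline-inducible promoter; compound on cells about two nights before reading with doxycycline added after day one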
Numbers without * were called inactive. Most compounds without a hit are left out; they make up all but 4.7% or so of the library.

For Cc1ccc(-c2cc3nc(C)cc(NCc4ccco4)n3n2)cc1 the results were aSyn 5UTR inh -157, Jurkat NFkB inh -130, 697 NFkB inh -256, IMP-1 inhibitor -2, VIM-2 inhibitor 0, Mdm2-MdmX inh -111 and 697 NFkB conf -238.
Screening CCCCNc1ncnc2c1cnn2-c1ccc(Cl)cc1 returned aSyn 5UTR inh -137, Jurkat NFkB inh -25, 697 NFkB inh -308, IMP-1 inhibitor -1, VIM-2 inhibitor 1, Mdm2-MdmX inh -94 and 697 NFkB conf -324.
COc1ccccc1NC(=S)N(Cc1ccco1)Cc1cc2cc(C)c(C)cc2[nH]c1=O was read as aSyn 5UTR inh 91*, Jurkat NFkB inh 67*, 697 NFkB inh -17, IMP-1 inhibitor -2, VIM-2 inhibitor -1, Mdm2-MdmX inh 59*, Jurkat NFkB conf 5, Mdm2-MdmX conf 54* and FLuc counter 56*.
`COc1ccccc1N1C(=O)Cc2ccccc2C1=O` gave aSyn 5UTR inh 1, Jurkat NFkB inh -9, 697 NFkB inh -9, IMP-1 inhibitor -1, VIM-2 inhibitor -1 and Mdm2-MdmX inh -7.
`CCc1ccc2nc(SCC(=O)Nc3ccccc3N3CCOCC3)c(C#N)cc2c1` gave aSyn 5UTR inh 38, Jurkat NFkB inh 67*, 697 NFkB inh 6, IMP-1 inhibitor -1, VIM-2 inhibitor -1, Mdm2-MdmX inh 67*, Jurkat NFkB conf 24, Mdm2-MdmX conf 60* and FLuc counter 46*.
Screening Cc1nc(NC(=O)CC(C)C)sc1-c1csc(Nc2ccc(Cl)cc2Cl)n1 returned aSyn 5UTR inh -2, Jurkat NFkB inh 6, 697 NFkB inh -5, IMP-1 inhibitor 0, VIM-2 inhibitor 0 and Mdm2-MdmX inh -2.
Screening Nc1nc(Cl)cc(N2CCC(c3cc(-c4ccc(Cl)cc4)n[nH]3)CC2)n1 returned aSyn 5UTR inh 43, Jurkat NFkB inh 70*, 697 NFkB inh -8, IMP-1 inhibitor -2, VIM-2 inhibitor -3, Mdm2-MdmX inh 84*, Jurkat NFkB conf 63* and Mdm2-MdmX conf -1.
Screening CSCCC(NC(=O)c1ccc(Cl)cc1Cl)C(=O)N(C)Cc1nc2ccccc2c(=O)[nH]1 (configuration not stated) returned Jurkat NFkB inh 5, 697 NFkB inh 19 and Mdm2-MdmX inh 21.
`CC(=O)N1CCc2cc(S(=O)(=O)N3c4ccccc4CC3C)ccc21` (configuration not stated) gave aSyn 5UTR inh 20, Jurkat NFkB inh 53*, 697 NFkB inh -72, IMP-1 inhibitor -1, VIM-2 inhibitor -2, Mdm2-MdmX inh 61*, Jurkat NFkB conf 18, Mdm2-MdmX conf 54* and FLuc counter 58*.
Cn1cc(/C=N/n2cnc3scc(-c4ccc(Cl)cc4)c3c2=O)c2ccccc21 was read as aSyn 5UTR inh 87*, Jurkat NFkB inh 62*, 697 NFkB inh 19, IMP-1 inhibitor -1, VIM-2 inhibitor 1, Mdm2-MdmX inh 73*, Jurkat NFkB conf 50*, Mdm2-MdmX conf 63* and FLuc counter 63*.
